Data as given in PMC2757082 (Biopolymers, 2009).
Where “and” joins values, the source holds several entries; their conditions need not be identical. Identical values can stand only once. Like-named read-outs stand apart in the source and are kept apart here.

Assays:
Assay type in all cases: biochemical
[1] = biological target: F1Fo-ATPase from E. coli in liposomes (Escherichia coli, UniProt P0ABB4)
[2] = biological target: T1, F1Fo-ATPase in bovine SMPs (Bos taurus, UniProt P00829); test: Bovine SMP ATP hydrolysis steady-state kinetic assay; conditions: for Vmax2 (maximal catalytic rate of ESI complex) / Ki: Bovine, ±SE
[3] = biological target: T1, F1Fo-ATPase in bovine SMPs; test: Bovine SMP ATP synthesis steady-state kinetic assay; conditions: for Ki: Bovine, ±SE
In short: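 ATP synthesis by bovine heart SMPs was read by coupling ATP production to NADP⁺ reduction at varied ADP (1.875–1200 μM). SMPs were preincubated 5 min with aurovertin (1% DMSO final) or DMSO control before substrate or coupling reagents. Apparent parameters came from Michaelis-Menten fits at each inhibitor level, with secondary plots fit by eqs 2–4. 3D fits of velocity against MgADP and inhibitor used eq 6 (mixed inhibition model).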

[4] = biological target: E. coli membrane F1Fo-ATPase (Escherichia coli, UniProt P0ABB4); test: E. coli everted membrane ATP hydrolysis steady-state kinetic assay
In short: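 Everted membrane vesicles came from E. coli strain LE392 and were used at 33 μg mL⁻¹, with 5 mM KCN to block chemiosmotic phosphorylation. ATP hydrolysis was read by the NADH-coupled assay, with aurovertin at 1% DMSO final. Michaelis-Menten fits of initial velocity gave apparent kinetic parameters at each inhibitor concentration. Secondary plots were fit with eqs 2–4, assuming residual catalytic activity at saturating inhibitor.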

[5] = HMM-based FRET level assignment, presence of aurovertin
[6] = aurovertin and ATP, Gaussian fit
[7] = bovine, synthesis vs hydrolysis

Sequence of F1Fo-ATPase from E. coli in liposomes (P0ABB4 2-460 limits assumed): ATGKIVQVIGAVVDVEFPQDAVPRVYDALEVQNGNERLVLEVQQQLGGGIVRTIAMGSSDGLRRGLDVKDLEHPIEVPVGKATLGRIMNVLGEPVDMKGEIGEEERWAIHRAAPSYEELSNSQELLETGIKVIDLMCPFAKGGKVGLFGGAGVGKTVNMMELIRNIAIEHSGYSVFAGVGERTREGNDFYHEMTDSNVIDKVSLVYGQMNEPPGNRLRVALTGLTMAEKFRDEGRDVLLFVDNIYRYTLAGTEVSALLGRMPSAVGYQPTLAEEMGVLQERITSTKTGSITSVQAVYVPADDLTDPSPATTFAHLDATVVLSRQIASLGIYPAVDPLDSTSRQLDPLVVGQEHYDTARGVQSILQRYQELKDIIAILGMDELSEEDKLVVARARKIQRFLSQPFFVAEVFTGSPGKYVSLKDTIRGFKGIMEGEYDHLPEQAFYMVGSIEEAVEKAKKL

In the case of `CC[C@H]1O[C@]2(C)[C@H](OC(C)=O)[C@@]1(C)O[C@@H](/C=C/C=C/C=C/c1oc(=O)cc(OC)c1C)[C@@H]2O` [aurovertin, Aurovertin B], the “remaining activity (turnover ratio in presence and absence of aurovertin)” value ([1]; 20 μM drug, 1 mM ATP) is reported as “about 60%”, the “dwell time decay component τ” value [1, 5] is reported as 28 ± 11 ms and the “dwell time rise time τ” value [1, 5] is reported as 16 ± 8 ms. The “proximity factor P maximum, H level” value [1, 6] was 0.75, the “proximity factor P maximum, L level” value [1, 6] was 0.31 and the “proximity factor P maximum, M level” value [1, 6] was 0.51. For the same molecule, the “fraction of F1Fo-ATPases showing stepwise changing FRET levels” value ([1]; saturating (20 μM) aurovertin, of 3685 marked photon bursts) was 10.4%, the “increase of the value of Vmax/Km” value ([2]; ATP hydrolysis, saturating aurovertin concentrations) was 50% and the “Vmax2 (maximal catalytic rate of ESI complex)” value (“Vmax2” below) ([2]; ATP hydrolysis, 3D fit eq 5, n(E)=1, n(ES)=1) was 0.23 ± 0.01 µmol/min/mg. For the same molecule, the “Vmax2” value ([2]; ATP hydrolysis, 3D fit eq 5, n(E)=2, n(ES)=1) was 0.22 ± 0.01 µmol/min/mg, the “mechanism of inhibition of ATP hydrolysis” value ([2]; bovine SMPs) was “mixed mechanism of inhibition” and the Ki ([2]; read-out: Ki(E), ATP hydrolysis, 3D fit eq 5, n(E)=1, n(ES)=1) was 0.82 ± 0.25 µM. It also gave a Ki ([2]; read-out: Ki(E), ATP hydrolysis, 3D fit eq 5, n(E)=2, n(ES)=1) of 0.96 ± 0.25 µM, a Ki ([2]; read-out: Ki(ES), ATP hydrolysis, 3D fit eq 5, n(E)=1, n(ES)=1) of 0.119 ± 0.017 µM and a Ki ([2]; read-out: Ki(ES), ATP hydrolysis, 3D fit eq 5, n(E)=2, n(ES)=1) of 0.12 ± 0.017 µM. The “decrease of the value of Vmax for catalysis of ATP hydrolysis” value ([2]; saturating aurovertin, fit eq 2-4, n=1) was ~ 2.5 fold, the “enzyme activity at saturating substrate and inhibitor concentrations” value ([3]; ATP synthesis) was “inactive” and the “increase in the value of the apparent Km” value ([3]; ATP synthesis, bovine SMPs) was > 2 fold. For the same molecule, the “mechanism of inhibition of ATP synthesis” value ([3]; bovine SMPs) was “mixed inhibitor”, the “decrease of Ki(E) during ATP synthesis versus hydrolysis” value [3, 7] was 60 fold and the “decrease of Ki(ES) during ATP synthesis versus hydrolysis” value [3, 7] was 5 fold. The Ki ([3]; read-out: Ki(E), ATP synthesis, 3D fit eq 6, n(E)=1, n(ES)=1) was 0.013 ± 0.004 µM, the Ki ([3]; read-out: Ki(E), ATP synthesis, 3D fit eq 6, n(E)=2, n(ES)=1) was 0.016 ± 0.002 µM and the Ki ([3]; read-out: Ki(ES), ATP synthesis, 3D fit eq 6, n(E)=1, n(ES)=1) was 0.022 ± 0.003 µM. For the same molecule, the Ki ([3]; read-out: Ki(ES), ATP synthesis, 3D fit eq 6, n(E)=2, n(ES)=1) was 0.025 ± 0.004 µM, the “Vmax2” value ([4]; E. coli, 3D fit eq 5, n(E)=2, n(ES)=1, ±SE) was 0.06 ± 0.01 µmol/min/mg and the “residual activity at saturating aurovertin” value ([4]; everted E. coli membranes, eq 5 fit) was ~ 20% and 20%. It also gave a Ki ([4]; read-out: Ki(E), E. coli, 3D fit eq 5, n(E)=2, n(ES)=1, ±SE) of 0.43 ± 0.07 µM and a Ki ([4]; read-out: Ki(ES), E. coli, 3D fit eq 5, n(E)=2, n(ES)=1, ±SE) of 0.15 ± 0.02 µM.
